Results as given in ChEMBL document CHEMBL1124054, “Synthesis and biological activity of ketomethylene-containing nonapeptide analogues of snake venom angiotensin converting enzyme inhibitors” (J Med Chem, 1988).
Starred links: 1 amine or outer side, 2 acyl side, 3 side chain; linkers in the order of their positions; H or OH if unused. Non-standard residues stand in square brackets, D forms with d. Residues, ends and D or L forms follow the SMILES beside them. *: point of attachment. X2 = O=C(CCC(=O)[*:2])[C@H](Cc1ccccc1)N[*:1]; X1 = O=C(CCC(=O)[*:2])[C@@H]1CCCN1[*:1]; X3 = O=C1CCN([*:1])[C@H]1C(=O)[*:2]; Cyclobutanecarbonyl = O=C(C1CCC1)*; Nle = CCCC[C@H](N)C(=O)O

Experiments:
[1] = biological target: Angiotensin-converting enzyme (Oryctolagus cuniculus) (UniProt P12822); experiment: Inhibition of Angiotensin I converting enzyme from rabbit lung; conditions: read-out: I50
[2] = Time required for degradation by pepsin (none); format: ADME
[3] = species: Rattus norvegicus; experiment: Time required for 100% degradation in rat intestinal homogenate; format: ADME
In short: (§1)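 Rat small intestine was taken immediately after sacrifice and minced in Krebs Ringer (10 mL/g). Peptide (0.2–0.5 μmol) mixed with homogenate (1.0 mL per μmol), shaken at 37 °C. Degradation followed by TLC.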

[4] = test system: chymotrypsin; experiment: Time required for 50% degradation by chymotrypsin; format: ADME; conditions: read-out: Time (converted)
In short: (§2)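 Peptide (0.5–1.0 μmol) in 0.1 M Tris, pH 7.8, stirred at room temperature with chymotrypsin (37 units dissolved in 50 mL cold 0.001 N HCl; 0.050 mL per μmol peptide). Degradation followed over time by TLC.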

[5] = species: Rattus norvegicus; experiment: Time required for 100% degradation in rat stomach homogenate; format: ADME
In short: (§3)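 Peptide, partially neutralized with 0.1 N HCl, incubated at 37 °C with 150 mg rat stomach homogenate. Breakdown monitored by TLC.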

[6] = test system: trypsin; experiment: Time required for 50% degradation by trypsin; format: ADME; conditions: read-out: Time
[7] = Time required for 50% degradation in rat intestinal homogenate; format: ADME; conditions: read-out: Time (converted)
In short: as §1

[8] = Time required for 50% degradation in rat stomach homogenate; format: ADME; conditions: read-out: Time (converted)
In short: as §3

[9] = Time required for 100% degradation by trypsin; format: ADME
[10] = test system: Rattus norvegicus; experiment: Inhibition of angiotensin I induced blood pressure in normotensive anesthetized rats at 10 ug/kg (i.v.) for 30 min; format: functional
In short: (§4)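 Male Sprague-Dawley normotensive rats (290-540 g), pentobarbital-anesthetized (50 mg/kg ip), intubated. Jugular vein cannulated for iv dosing and carotid artery for blood pressure. Control pressor response to angiotensin I (175 ng/kg iv) taken after vehicle (1 mL/kg). Compound given iv in distilled water or 5% sodium bicarbonate. Angiotensin I challenge repeated at 1.5 to 75 min, rise in pressure compared with control.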

[11] = test system: Rattus norvegicus; experiment: Inhibition of angiotensin I induced blood pressure in normotensive anesthetized rats at 30 ug/kg (i.v.) for 1.5 min; format: functional
In short: as §4

[12] = test system: Rattus norvegicus; experiment: Inhibition of angiotensin I induced blood pressure in normotensive anesthetized rats at 30 ug/kg (i.v.) for 60 min; format: functional
In short: as §4

[13] = test system: Rattus norvegicus; experiment: Inhibition of angiotensin I induced blood pressure in normotensive anesthetized rats at 30 ug/kg (i.v.) for 5 min; format: functional
In short: as §4

[14] = test system: Rattus norvegicus; experiment: Inhibition of angiotensin I induced blood pressure in normotensive anesthetized rats at 1 ug/kg (i.v.) for 5 min; format: functional
In short: as §4

[15] = test system: Rattus norvegicus; experiment: Inhibition of angiotensin I induced blood pressure in normotensive anesthetized rats at 10 ug/kg (i.v.) for 60 min; format: functional
In short: as §4

[16] = test system: Rattus norvegicus; experiment: Inhibition of angiotensin I induced blood pressure in normotensive anesthetized rats at 30 ug/kg (i.v.) for 30 min; format: functional
In short: as §4

[17] = test system: Rattus norvegicus; experiment: Inhibition of angiotensin I induced blood pressure in normotensive anesthetized rats at 10 ug/kg (i.v.) for 10 min; format: functional
In short: as §4

[18] = test system: Rattus norvegicus; experiment: Inhibition of angiotensin I induced blood pressure in normotensive anesthetized rats at 30 ug/kg (i.v.) for 75 min; format: functional
In short: as §4

[19] = test system: Rattus norvegicus; experiment: Inhibition of angiotensin I induced blood pressure in normotensive anesthetized rats at 1 ug/kg (i.v.) for 10 min; format: functional
In short: as §4

[20] = test system: Rattus norvegicus; experiment: Inhibition of angiotensin I induced blood pressure in normotensive anesthetized rats at 1 ug/kg (i.v.) for 30 min; format: functional
In short: as §4

[21] = test system: Rattus norvegicus; experiment: Inhibition of angiotensin I induced blood pressure in normotensive anesthetized rats at 10 ug/kg (i.v.) for 1.5 min; format: functional
In short: as §4

[22] = test system: Rattus norvegicus; experiment: Inhibition of angiotensin I induced blood pressure in normotensive anesthetized rats at 10 ug/kg (i.v.) for 5 min; format: functional
In short: as §4

[23] = test system: Rattus norvegicus; experiment: Inhibition of angiotensin I induced blood pressure in normotensive anesthetized rats at 1 ug/kg (i.v.) for 1.5 min; format: functional
In short: as §4

[24] = test system: Rattus norvegicus; experiment: Inhibition of angiotensin I induced blood pressure in normotensive anesthetized rats at 30 ug/kg (i.v.) for 10 min; format: functional
In short: as §4

[25] = test system: Rattus norvegicus; experiment: Inhibition of angiotensin I induced blood pressure in normotensive anesthetized rats at 1 ug/kg (i.v.) for 60 min; format: functional
In short: as §4

[26] = test system: Rattus norvegicus; experiment: Inhibition of angiotensin I induced blood pressure in normotensive anesthetized rats at 10 ug/kg (i.v.) for 75 min; format: functional; conditions: in the assay text read “30 ug/kg” for “10 ug/kg”
In short: as §4

[27] = test system: pepsin; experiment: Time required for 50% degradation by pepsin; format: ADME; conditions: read-out: Time (converted)
[28] = Time required for degradation by chymotrypsin (none); format: ADME
In short: as §2

[29] = Time required for degradation by trypsin (none); format: ADME
[30] = biological target: T1, Angiotensin-converting enzyme (Rattus norvegicus, UniProt P47820); experiment: Inhibition of Angiotensin I converting enzyme in normotensive rat; format: functional; conditions: read-out: I50 (converted)
T1 sequence (P47820 whole entry): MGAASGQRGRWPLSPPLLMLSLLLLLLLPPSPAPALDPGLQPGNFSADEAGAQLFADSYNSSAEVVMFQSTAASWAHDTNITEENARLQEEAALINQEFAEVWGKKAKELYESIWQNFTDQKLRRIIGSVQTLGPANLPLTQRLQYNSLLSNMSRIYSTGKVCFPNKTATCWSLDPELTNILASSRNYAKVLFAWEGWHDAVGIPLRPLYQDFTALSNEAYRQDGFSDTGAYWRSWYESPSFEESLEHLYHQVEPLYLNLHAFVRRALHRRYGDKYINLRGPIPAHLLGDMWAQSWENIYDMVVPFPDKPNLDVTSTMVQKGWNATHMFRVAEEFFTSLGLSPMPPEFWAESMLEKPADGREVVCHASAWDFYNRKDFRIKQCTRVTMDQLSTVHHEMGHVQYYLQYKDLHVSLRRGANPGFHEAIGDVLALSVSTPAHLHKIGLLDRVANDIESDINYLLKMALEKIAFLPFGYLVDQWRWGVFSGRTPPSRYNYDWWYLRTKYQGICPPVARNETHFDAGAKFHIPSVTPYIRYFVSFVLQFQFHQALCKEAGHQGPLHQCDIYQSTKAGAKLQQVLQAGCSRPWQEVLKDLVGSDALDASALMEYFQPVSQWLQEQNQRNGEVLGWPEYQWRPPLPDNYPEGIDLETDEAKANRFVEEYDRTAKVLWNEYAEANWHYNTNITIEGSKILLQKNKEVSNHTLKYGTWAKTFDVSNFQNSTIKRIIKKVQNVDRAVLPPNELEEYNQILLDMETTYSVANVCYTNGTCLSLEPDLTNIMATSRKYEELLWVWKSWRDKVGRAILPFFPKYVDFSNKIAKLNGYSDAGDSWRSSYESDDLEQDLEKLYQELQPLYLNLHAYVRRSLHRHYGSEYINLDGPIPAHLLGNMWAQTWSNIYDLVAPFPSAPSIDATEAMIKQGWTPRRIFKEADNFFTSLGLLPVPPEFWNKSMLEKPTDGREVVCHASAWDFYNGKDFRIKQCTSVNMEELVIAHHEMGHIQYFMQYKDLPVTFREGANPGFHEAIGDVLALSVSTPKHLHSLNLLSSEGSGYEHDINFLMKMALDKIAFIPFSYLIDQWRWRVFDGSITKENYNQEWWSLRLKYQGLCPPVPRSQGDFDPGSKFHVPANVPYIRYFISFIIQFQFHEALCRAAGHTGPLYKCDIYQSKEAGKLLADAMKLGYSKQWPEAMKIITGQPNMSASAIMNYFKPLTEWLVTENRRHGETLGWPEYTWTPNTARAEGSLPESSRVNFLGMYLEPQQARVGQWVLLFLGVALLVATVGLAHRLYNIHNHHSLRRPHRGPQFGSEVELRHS

| IC50 [1] [nM] | Time [2] [h] | Time [3] [h] | half-life [4] [h] | half-life [6] [min] | half-life [7] [h] | half-life [8] [h] | Time [9] [min] | Structure (SMILES) | Inhibition over time [10] [%] | Inhibition over time [11] [%] | Inhibition over time [13] [%] | Inhibition over time [14] [%] | Inhibition over time [16] [%] | Inhibition over time [17] [%] | Inhibition over time [19] [%] | Inhibition over time [20] [%] | Inhibition over time [21] [%] | Inhibition over time [22] [%] | Inhibition over time [23] [%] | Inhibition over time [24] [%] | further results |
| --- | --- | --- | --- | --- | --- | --- | --- | --- | --- | --- | --- | --- | --- | --- | --- | --- | --- | --- | --- | --- | --- |
| 6 | – | – | – | – | – | – | – | NCCCCC(NC(=O)C1CCC1)C(=O)NC(Cc1ccccc1)C(=O)CCC(=O)N1CCCC1C(=O)O (stereo not given) | – | – | – | – | – | – | – | – | – | – | – | – | – |
| 340 | 24 | 0.667 | 22 | < 5 | 0.333 | > 1 | 20 | NCCCC[C@H](NC(=O)[C@@H]1CCCN1C(=O)CNC(=O)[C@@H]1CCCN1C(=O)[C@H](Cc1ccc(O)cc1)NC(=O)C1CCC1)C(=O)N[C@@H](Cc1ccccc1)C(=O)NCC(=O)N1CCC[C@H]1C(=O)O (Cyclobutanecarbonyl-YPGPKFGP-OH) | – | – | – | – | – | – | – | – | – | – | – | – | Time [5]: 5 h |
| 3.4 | 20 | 5 | 22 | 5 | 1 | – | 60 | NCCCC[C@H](NC(=O)[C@@H]1CCCN1C(=O)CCC(=O)[C@@H]1CCCN1C(=O)[C@H](Cc1ccc(O)cc1)NC(=O)C1CCC1)C(=O)N[C@@H](Cc1ccccc1)C(=O)CCC(=O)N1CCC[C@H]1C(=O)O (Cyclobutanecarbonyl-Y[X1]PK[X2]P-OH) | 7.8 | 79.5 | 45 | 0 | 17.3 | 14.5 | 0 | 0 | 39.5 | 23.5 | 24.3 | 31.5 | Inhibition over time [12]: 15.3%; Inhibition over time [15]: 0%; Inhibition over time [18]: 12.5%; Inhibition over time [25]: 0% |
| 8 | – | 23 | – | – | 7 | 5 | – | CCCC[C@H](NC(=O)[C@@H]1CCCN1C(=O)CCC(=O)[C@@H]1CCCN1C(=O)[C@H](Cc1ccc(O)cc1)NC(=O)C1CCC1)C(=O)N[C@@H](Cc1ccccc1)C(=O)CCC(=O)N1CCC[C@H]1C(=O)O (Cyclobutanecarbonyl-Y[X1]P[Nle][X2]P-OH) | 0 | 88.5 | 59.8 | 25.6 | 30.8 | 14.5 | 24.3 | 22.4 | 64.3 | 27.5 | 26.3 | 37 | Inhibition over time [26]: 0%; half-life [27]: 3 h; Time [28]: 24 h; Time [29]: 24 h |
| – | – | – | – | – | – | – | – | C[C@H](NC(=O)[C@H](Cc1ccccc1)NC(=O)[C@H](CCCCN)NC(=O)[C@@H]1NCCC1=O)C(=O)N1CCC[C@H]1C(=O)O (H-[X3]KFAP-OH) | – | – | – | – | – | – | – | – | – | – | – | – | IC50 [30]: 87.3 nM |

| Structure (SMILES) | IC50 [1] [nM] | Time [2] [h] | Time [3] [h] | half-life [4] [h] | half-life [6] [min] | half-life [7] [h] | half-life [8] [h] | Time [9] [min] | Inhibition over time [10] [%] | Inhibition over time [11] [%] | Inhibition over time [13] [%] | Inhibition over time [14] [%] | Inhibition over time [16] [%] | Inhibition over time [17] [%] | Inhibition over time [19] [%] | Inhibition over time [20] [%] | Inhibition over time [21] [%] | Inhibition over time [22] [%] | Inhibition over time [23] [%] | Inhibition over time [24] [%] | further results |
| --- | --- | --- | --- | --- | --- | --- | --- | --- | --- | --- | --- | --- | --- | --- | --- | --- | --- | --- | --- | --- | --- |
| C[C@H](NC(=O)[C@H](Cc1ccccc1)NC(=O)[C@H](CCCCN)NC(=O)C1CCC1)C(=O)N1CCC[C@H]1C(=O)O (Cyclobutanecarbonyl-KFAP-OH) | 40 | – | – | – | – | – | – | – | – | – | – | – | – | – | – | – | – | – | – | – | – |
